In ChEMBL document CHEMBL4414644, “A New Approach of Mitigating CYP3A4 Induction Led to the Discovery of Potent Hepatitis B Virus (HBV) Capsid Inhibitor with Optimal ADMET Profiles” (J Med Chem, 2019):
The source made the active and inactive calls.

Legend:
[1] = Unbound fraction in human plasma at 1000 nM incubated for 5 hrs by LC-MS/MS analysis detection based equilibrium dialysis assay; format: ADME, cell-free
Procedure, shortened: (§1)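 Equilibrium dialysis of pooled plasma against Soerensen buffer pH 7.4 used a 12–14 kDa cutoff membrane. Compounds were run in cassettes of 2–5 at 1000 nM total, with diazepam as the membrane-integrity control. Dialysis ran 5 h at 37 °C under 5% CO2, followed by LC–MS/MS of both compartments. Unbound fraction is the average of 3 tests.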

[2] = Induction of CYP2B6 gene expression in cryopreserved human hepatocytes assessed as increase in CYP2B6 mRNA level at 10 uM incubated for 24 hrs by qRT-PCR analysis relative to phenobarbital
[3] = Cmax in BALB/c mouse at 3 mg/kg, po by LC-MS/MS analysis; format: ADME, organism-based; parameters: dose 3 mg/kg, route oral; conditions: in vivo
Procedure, shortened: (§2)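 Female BALB/c mice (16–22 g; 21 animals) got a single oral dose of 3 mg/kg in 2% Klucel, Tween 80, 0.1% parabens in water. EDTA-K2 plasma was taken at each time point. Livers were harvested right after blood sampling, rinsed in cold saline, weighed and snap-frozen. Both matrices were quantified by LC–MS/MS and analysed non-compartmentally, omitting BLQs.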

[4] = Induction of CYP1A2 gene expression in cryopreserved human hepatocytes assessed as increase in CYP1A2 mRNA level at 0.1 uM incubated for 24 hrs by qRT-PCR analysis relative to omeprazole; format: ADME, cell-based
Procedure, shortened: (§3)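 Cryopreserved hepatocytes from one human donor were seeded at 1 × 10^6 cells/mL and cultured 24 h in serum-free Williams E. Compounds at 0.1, 1.0 and 10 µM (0.1% DMSO) were added in triplicate for 24 h, with vehicle wells as negative controls. Positive controls were omeprazole for CYP1A2, phenobarbital for CYP2B6 and rifampicin for CYP3A4. mRNA was measured by TaqMan qRT-PCR normalised to PPIA (2^-ΔΔCT) and expressed as % of the positive control.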

[5] = Ionization constant (base), pKa of the compound; format: physicochemical
[6] = Permeability at 150 uM by PAMPA; format: ADME; conditions: read-out: permeability
Procedure, shortened: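 PAMPA: DMSO stock was diluted to 150 µM (<2% DMSO) in donor buffer of 0.05 M MOPSO pH 6.5 with 0.5% glycocholic acid. The acceptor was 0.05 M MOPSO pH 6.5. The membrane was 10% egg lecithin with 0.5% cholesterol in dodecane. Donor and acceptor concentrations were read at start and at ~18 h; results in 10^-6 cm/s.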

[7] = Solubility in pH 6.5 phosphate buffer stirred for 1 hr and shaken for 2 hrs by HPLC-UV based LYSA solubility assay; format: physicochemical
Procedure, shortened: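 Duplicate samples from 10 mM DMSO stock were dried, taken up in 0.05 M phosphate pH 6.5, stirred 1 h, shaken 2 h and left overnight. They were then filtered and the filtrate plus a 1/10 dilution analysed by HPLC-UV. Quantification used a four-point calibration; results in µg/mL.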

Hepatitis B virus [8] = experiment: Antiviral activity against HBV infected in BALB/c mouse hydrodynamic injection model hydrodynamically injected with replication-competent HBV DNA plasmid assessed as reduction in HBV DNA level in liver at 3 mg/kg, po BID for 5 days by RT-qPCR analysis; format: functional, organism-based
Procedure, shortened: (§4)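 Used female BALB/c mice aged 6–8 weeks carrying an HBV genotype D genome delivered by tail-vein hydrodynamic plasmid injection. Animals received vehicle or drug orally at the stated frequency for 5 days. Plasma and liver were sampled at set time points, and HBV DNA was quantified by real-time qPCR. Error bars are SEM.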

[9] = Induction of CYP1A2 gene expression in cryopreserved human hepatocytes assessed as increase in CYP1A2 mRNA level at 1 uM incubated for 24 hrs by qRT-PCR analysis relative to omeprazole; format: ADME, cell-based; procedure, shortened: as §3
[10] = Induction of CYP3A4 gene expression in cryopreserved human hepatocytes assessed as increase in CYP3A4 mRNA level at 1 uM incubated for 24 hrs by qRT-PCR analysis relative to rifampicin; format: ADME, cell-based; procedure, shortened: as §3
[11] = AUC (0 to infinity) in BALB/c mouse at 1 mg/kg, iv by LC-MS/MS analysis; format: ADME, organism-based; parameters: dose 1 mg/kg, route intravenous, time infinity; conditions: in vivo
Procedure, shortened: (§5)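 Female BALB/c mice (16–22 g; 12 animals) got a single IV dose of 1 mg/kg in 5% DMSO/40% PEG400/55% saline. Blood was taken into EDTA-K2 and spun at 2000 g for 5 min at 4 °C. Plasma was stored at -80 °C and quantified by LC–MS/MS. Parameters came from non-compartmental analysis, with BLQ values omitted.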

[12] = Induction of CYP2B6 gene expression in cryopreserved human hepatocytes assessed as increase in CYP2B6 mRNA level at 0.1 uM incubated for 24 hrs by qRT-PCR analysis relative to phenobarbital
[13] = Oral bioavailability in BALB/c mouse at 3 mg/kg by LC-MS/MS analysis; format: ADME, organism-based; conditions: in vivo; procedure, shortened: as §2
[14] = Cytotoxicity in human HepDE19 cells assessed as reduction in cell viability incubated for 5 days by CCK8 assay; format: cell-based
Procedure, shortened: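 HepDE19 cells were grown in DMEM-F12 with 10% FBS, penicillin/streptomycin and 0.5 mg/mL G418, then seeded at 5 × 10^3 cells/well. Compound exposure lasted 5 days. Viability was read with CCK-8 after 2 h at 37 °C, measuring OD450 and OD630. CC50 was the concentration killing 50% of cells; duplicate runs.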

[15] = Ionization constant (acid), pKa of the compound; format: physicochemical
[16] = Unbound fraction in mouse plasma at 1000 nM incubated for 5 hrs by LC-MS/MS analysis detection based equilibrium dialysis assay; format: ADME, cell-free; procedure, shortened: as §1
Hepatitis B virus [17] = experiment: Antiviral activity against HBV infected in BALB/c mouse hydrodynamic injection model hydrodynamically injected with replication-competent HBV DNA plasmid assessed as reduction in HBV DNA level in plasma at 12 mg/kg, po BID for 5 days by RT-qPCR analysis; format: functional, organism-based; procedure, shortened: as §4
Hepatitis B virus [18] = experiment: Antiviral activity against HBV infected in BALB/c mouse hydrodynamic injection model hydrodynamically injected with replication-competent HBV DNA plasmid assessed as reduction in HBV DNA level in liver at 12 mg/kg, po BID for 5 days by RT-qPCR analysis; format: functional, organism-based; procedure, shortened: as §4
[19] = Induction of CYP3A4 gene expression in cryopreserved human hepatocytes assessed as increase in CYP3A4 mRNA level at 10 uM incubated for 24 hrs by qRT-PCR analysis relative to rifampicin; format: ADME, cell-based; procedure, shortened: as §3
[20] = Apparent partition coefficient, logD of the compound at pH 7.4; format: physicochemical; conditions: octanol/water
[21] = AUC (0 to infinity) in BALB/c mouse liver at 3 mg/kg, po by LC-MS/MS analysis; format: ADME, organism-based; parameters: dose 3 mg/kg, route oral, time infinity; procedure, shortened: as §2
in vivo = conditions: BALB/c, mouse, liver/plasma, po, 3 mg/kg
[22] = Plasma clearance in BALB/c mouse at 1 mg/kg, iv by LC-MS/MS analysis; format: ADME, organism-based; procedure, shortened: as §5
[23] = Induction of CYP2B6 gene expression in cryopreserved human hepatocytes assessed as increase in CYP2B6 mRNA level at 1 uM incubated for 24 hrs by qRT-PCR analysis relative to phenobarbital
Hepatitis B virus [24] = experiment: Antiviral activity against HBV infected in BALB/c mouse hydrodynamic injection model hydrodynamically injected with replication-competent HBV DNA plasmid assessed as reduction in HBV DNA level in plasma at 3 mg/kg, po BID for 5 days by RT-qPCR analysis; format: functional, organism-based; procedure, shortened: as §4
[25] = AUC (0 to infinity) in BALB/c mouse plasma at 3 mg/kg, po by LC-MS/MS analysis; format: ADME, organism-based; parameters: dose 3 mg/kg, route oral, time infinity; procedure, shortened: as §2
[26] = Half life in BALB/c mouse at 1 mg/kg, iv by LC-MS/MS analysis; format: ADME, organism-based; conditions: in vivo; procedure, shortened: as §5
[27] = Toxicity in rat by 5-day mini-tox study; conditions: in vivo, 120 h
[28] = Drug metabolism in cryopreserved human hepatocytes assessed as glucuronide conjugation of carboxylic acid group at 1 uM incubated up to 120 mins by LC-MS/MS analysis; format: ADME, cell-based, Hepatocyte; conditions: 2 h
[29] = target: Voltage-gated inwardly rectifying potassium channel KCNH2 (Homo sapiens, UniProt Q12809); experiment: Inhibition of human ERG
[30] = Volume of distribution at steady state in BALB/c mouse at 1 mg/kg, iv by LC-MS/MS analysis; format: ADME, organism-based; conditions: in vivo, read-out: Vdss; procedure, shortened: as §5
[31] = Induction of CYP3A4 gene expression in cryopreserved human hepatocytes assessed as increase in CYP3A4 mRNA level at 0.1 uM incubated for 24 hrs by qRT-PCR analysis relative to rifampicin; format: ADME, cell-based; procedure, shortened: as §3
[32] = Induction of CYP1A2 gene expression in cryopreserved human hepatocytes assessed as increase in CYP1A2 mRNA level at 10 uM incubated for 24 hrs by qRT-PCR analysis relative to omeprazole; format: ADME, cell-based; procedure, shortened: as §3

Voltage-gated inwardly rectifying potassium channel KCNH2, sequence (Q12809 whole entry): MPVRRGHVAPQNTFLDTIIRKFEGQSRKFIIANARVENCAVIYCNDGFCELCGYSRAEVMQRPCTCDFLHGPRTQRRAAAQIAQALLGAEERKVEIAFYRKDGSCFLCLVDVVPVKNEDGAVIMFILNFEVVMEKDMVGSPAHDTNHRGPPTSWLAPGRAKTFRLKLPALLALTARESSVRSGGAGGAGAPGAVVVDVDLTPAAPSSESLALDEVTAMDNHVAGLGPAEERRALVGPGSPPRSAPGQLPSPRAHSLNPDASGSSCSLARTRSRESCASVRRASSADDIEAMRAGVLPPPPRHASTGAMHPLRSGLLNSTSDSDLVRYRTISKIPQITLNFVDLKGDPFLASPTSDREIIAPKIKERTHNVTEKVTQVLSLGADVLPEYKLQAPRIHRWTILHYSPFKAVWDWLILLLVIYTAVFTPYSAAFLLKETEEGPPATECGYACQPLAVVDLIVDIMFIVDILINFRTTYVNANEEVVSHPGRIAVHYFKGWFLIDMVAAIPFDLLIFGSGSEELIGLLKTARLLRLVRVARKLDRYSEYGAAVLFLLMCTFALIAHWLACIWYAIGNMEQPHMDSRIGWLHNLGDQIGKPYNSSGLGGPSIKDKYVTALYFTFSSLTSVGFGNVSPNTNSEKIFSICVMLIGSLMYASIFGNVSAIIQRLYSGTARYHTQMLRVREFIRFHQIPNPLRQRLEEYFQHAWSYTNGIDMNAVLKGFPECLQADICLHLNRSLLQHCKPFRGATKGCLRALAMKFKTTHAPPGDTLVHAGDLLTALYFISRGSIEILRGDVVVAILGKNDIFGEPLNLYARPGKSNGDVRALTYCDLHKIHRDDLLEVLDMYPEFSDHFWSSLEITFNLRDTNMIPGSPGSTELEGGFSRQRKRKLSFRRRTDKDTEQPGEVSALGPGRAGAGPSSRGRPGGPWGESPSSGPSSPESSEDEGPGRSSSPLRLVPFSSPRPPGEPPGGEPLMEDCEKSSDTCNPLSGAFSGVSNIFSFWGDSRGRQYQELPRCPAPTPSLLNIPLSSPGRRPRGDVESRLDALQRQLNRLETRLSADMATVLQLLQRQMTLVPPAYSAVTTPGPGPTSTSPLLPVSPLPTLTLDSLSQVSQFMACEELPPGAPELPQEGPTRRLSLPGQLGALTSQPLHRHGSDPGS

COC(=O)C1=C(CN2CCOC[C@H]2C(=O)O)NC(c2nccs2)=N[C@H]1c1ccc(Cl)c(F)c1
fraction unbound at 5 h, 1 µM [1]: 0.031 | Activity [2]: 1.4% | Cmax [3]: 254 ng/mL | Activity [4]: 1% | pKa [5]: 5.9 | Papp at 150 µM [6]: 2.4 ×10⁻⁶ cm/s | solubility [7]: > 631 µg/mL | Activity (Hepatitis B virus [8]): Active | Activity [9]: 0.9% | Activity [10]: 7.5% | AUC(0-inf) [11]: 408 ng·h/mL | Activity [12]: 1.3% | bioavailability [13]: 43.1% | CC50 at 120 h [14]: > 100 µM | pKa [15]: 1.8 | fraction unbound at 5 h, 1 µM [16]: 0.04 | Activity (Hepatitis B virus [17]): Active | Activity (Hepatitis B virus [18]): Active | Activity [19]: 25% | logD [20]: 0.38 | AUC(0-inf) [21]: 20000 ng·h/mL | Kp (in vivo): 38 | clearance [22]: 40.9 mL/min/kg | Activity [23]: 1.5% | Activity (Hepatitis B virus [24]): Active | AUC(0-inf) [25]: 527 ng·h/mL | half-life [26]: 2.3 h | Activity [27]: Non-Toxic | Drug metabolism [28]: Metabolite_Detected | inhibition (INH) [29]: Not Active | Vd [30]: 2.7 L/kg | Activity [31]: 2% | Activity [32]: 1.7%

CCOC(=O)C1=C(CN2CCOC[C@H]2C(=O)O)NC(c2nccs2)=N[C@H]1c1ccc(F)cc1Cl
CC50 at 120 h [14]: > 100 µM | Activity [19]: 173%

COC(=O)C1=C(CN2CC(F)(F)C[C@H]2C(=O)O)NC(c2nccs2)=N[C@H]1c1ccc(F)c(F)c1
CC50 at 120 h [14]: 56 µM | Activity [19]: 52%

CCOC(=O)C1=C(CN2CCOC[C@H]2C(=O)O)NC(c2nccs2)=N[C@H]1c1ccc(F)c(F)c1F
CC50 at 120 h [14]: 49 µM | Activity [19]: 105%

CCOC(=O)C1=C(CN2CCOC[C@H]2C(=O)O)NC(c2nccs2)=N[C@H]1c1ccc(C)c(F)c1
CC50 at 120 h [14]: 85 µM | Activity [19]: 40%

CCOC(=O)C1=C(CN2CCOC[C@H]2C(=O)O)NC(c2nccs2)=N[C@H]1c1ccc(Br)c(F)c1
CC50 at 120 h [14]: 14 µM | Activity [19]: 73%

COC(=O)C1=C(CN2CC(F)(F)C[C@H]2C(=O)O)NC(c2nccs2)=N[C@H]1c1ccc(F)cc1F
CC50 at 120 h [14]: > 100 µM | Activity [19]: 96%

COC(=O)C1=C(CN2CCOC[C@H]2C(=O)O)NC(c2nccs2)=N[C@H]1c1ccc(Br)c(F)c1
CC50 at 120 h [14]: 76 µM | Activity [19]: 26%

CCOC(=O)C1=C(CN2CCOC[C@H]2C(=O)O)NC(c2nccs2)=N[C@H]1c1cc(F)c(F)c(F)c1
CC50 at 120 h [14]: > 100 µM | Activity [19]: 72%

COC(=O)C1=C(CN2CCOC[C@H]2C(=O)O)NC(c2nccs2)=N[C@H]1c1ccc(C)c(F)c1
CC50 at 120 h [14]: > 100 µM
